Measurements taken from ChEMBL document CHEMBL2401724, “Synthesis and structure--activity relationships of N²-alkylated quaternary β-carbolines as novel antitumor agents” (Eur J Med Chem, 2013).

How the values were obtained:
CWR22R = test: Cytotoxicity against human 22Rv1 cells by MTT assay; format: functional, cell-based
How it was run: (§1)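 Cell lines were cultured in 96-well microtitre plates at 37 °C in humidified 5% CO₂. Compounds were dissolved in DMSO, at ≤2% (v/v) final in the growth medium. Viability was read by MTT staining, expressed relative to untreated cells.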

[1] = Acute toxicity in ip dosed C57BL/6 mouse after 14 days; format: organism-based; settings: in vivo
How it was run: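 C57BL/6 mice (9–12 weeks, 18–22 g), single i.p. dose; watched continuously for 2 h, intermittently over 24 h, then occasionally to day 14 for behaviour, deaths and delayed effects. Survivors killed at day 14; heart, liver, kidneys inspected macroscopically, early deaths also examined. LD50 derived graphically.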

[2] = Antitumor activity against mouse Sarcoma 180 cells allografted in mouse assessed as tumor growth inhibition at 6 mg/kg, ip qd administered for 7 days measured after 21 days relative to control; format: functional; settings: Sarcoma-180, ip, route intraperitoneal, read-out: TGI
How it was run: (§2)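 Tumour cells (S180 sarcoma or Lewis lung) were first grown in mice for 7 days, then harvested. Viable cells (2 × 10⁶/mouse) were injected s.c. into the armpit. Groups of 10 female mice received the compound i.p. once daily for 7 consecutive days, starting 24 h after inoculation. Cyclophosphamide 30 mg/kg served as positive control and vehicle as negative control. Body weights were taken every 3 days. Mice were killed on day 21 post-inoculation, and tumours were excised and weighed to calculate the inhibition rate versus control.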

769-P = test: Cytotoxicity against human 769-P cells by MTT assay; format: functional, cell-based; how it was run: as §1
[3] = Cytotoxicity against human ECA109 cells by MTT assay; format: functional, cell-based; settings: ECa-109; how it was run: as §1
HepG2 = test: Cytotoxicity against human HepG2 cells by MTT assay; format: functional, cell-based; how it was run: as §1
SK-OV-3 = test: Cytotoxicity against human SKOV3 cells by MTT assay; format: functional, cell-based; how it was run: as §1
BGC-823 = test: Cytotoxicity against human BGC823 cells by MTT assay; format: functional, cell-based; how it was run: as §1
HT-29 = test: Cytotoxicity against human HT-29 cells by MTT assay; format: functional, cell-based; how it was run: as §1
A-375 = test: Cytotoxicity against human A375 cells by MTT assay; format: functional, cell-based; how it was run: as §1
[4] = Cytotoxicity against mouse LLC cells by MTT assay; format: functional, cell-based; settings: Lewis lung carcinoma; how it was run: as §1
MCF7 = test: Cytotoxicity against human MCF7 cells by MTT assay; format: functional, cell-based; how it was run: as §1
[5] = Antitumor activity against mouse Sarcoma 180 cells allografted in mouse assessed as tumor growth inhibition at 0.5 mg/kg, ip qd administered for 7 days measured after 21 days relative to control; format: functional; settings: Sarcoma-180, ip, route intraperitoneal, read-out: TGI; how it was run: as §2
[6] = test system: Lewis lung carcinoma cell line; test: Antitumor activity against mouse LLC cells allografted in mouse assessed as tumor growth inhibition at 0.5 mg/kg, ip qd administered for 7 days measured after 21 days relative to control; format: functional; settings: route intraperitoneal, read-out: TGI; how it was run: as §2
[7] = Antitumor activity against mouse Sarcoma 180 cells allografted in mouse assessed as tumor growth inhibition at 1.25 mg/kg, ip qd administered for 7 days measured after 21 days relative to control; format: functional; settings: Sarcoma-180, ip, route intraperitoneal, read-out: TGI; how it was run: as §2
[8] = test system: Lewis lung carcinoma cell line; test: Antitumor activity against mouse LLC cells allografted in mouse assessed as tumor growth inhibition at 1.25 mg/kg, ip qd administered for 7 days measured after 21 days relative to control; format: functional; settings: route intraperitoneal, read-out: TGI; how it was run: as §2

`Clc1cccc(C[n+]2ccc3c4ccccc4n(CCCc4ccccc4)c3c2)c1.[Br-]` gave an IC50 (CWR22R) of 9.7 µM, an LD50 at 336 h [1] of 30 mg/kg and an inhibition in vivo at 6 mg/kg [2] of 43.5%. The IC50 (769-P) was 21.9 µM, the IC50 [3] was 7.9 µM and the IC50 (HepG2) was 19 µM. It also gave an IC50 (SK-OV-3) of 13.8 µM, an IC50 (BGC-823) of 9.8 µM and an IC50 (HT-29) of 16.5 µM. It also gave an IC50 (A-375) of 24.6 µM, an IC50 [4] of 6.5 µM and an IC50 (MCF7) of 14.3 µM.

In the case of `O=[N+]([O-])c1ccc(C[n+]2ccc3c4ccccc4n(CCCc4ccccc4)c3c2)cc1`, the IC50 (CWR22R) is reported as 5.6 µM, the IC50 (769-P) is reported as 8.3 µM and the IC50 [3] is reported as 7.6 µM. It also gave an IC50 (HepG2) of 19.9 µM, an IC50 (SK-OV-3) of 17.4 µM and an IC50 (BGC-823) of 39.7 µM. For the same compound, the IC50 (HT-29) was 12.6 µM, the IC50 (A-375) was 12.3 µM and the IC50 [4] was 2.2 µM. The IC50 (MCF7) was 24.5 µM.

In the case of `c1ccc(CCCn2c3ccccc3c3cc[n+](CCc4ccccc4)cc32)cc1`, the IC50 (CWR22R) is reported as 4 µM, the IC50 (769-P) is reported as 14 µM and the IC50 [3] is reported as 8.1 µM. For the same compound, the IC50 (HepG2) was 14 µM, the IC50 (SK-OV-3) was 8.4 µM and the IC50 (BGC-823) was 10.4 µM. It also gave an IC50 (HT-29) of 3.3 µM, an IC50 (A-375) of 12.2 µM and an IC50 [4] of under 2 µM. It also gave an IC50 (MCF7) of 12.5 µM.

With `c1ccc(CCCn2c3ccccc3c3cc[n+](CCCc4ccccc4)cc32)cc1` the IC50 (CWR22R) was 4.9 µM, the IC50 (769-P) was 3.3 µM and the IC50 [3] was 5.3 µM. The IC50 (HepG2) was 4 µM, the IC50 (SK-OV-3) was 10.8 µM and the IC50 (BGC-823) was 9.4 µM. It also gave an IC50 (HT-29) of 3.4 µM, an IC50 (A-375) of 3.2 µM and an IC50 [4] of under 2 µM. The IC50 (MCF7) was 3.7 µM.

For `Cc1c2c(cc[n+]1Cc1ccccc1)c1ccccc1n2CCCc1ccccc1.[Br-]`, the inhibition in vivo at 0.5 mg/kg [5] was 51%, the IC50 (CWR22R) was 1.8 µM and the LD50 at 336 h [1] was 2.5 mg/kg. The IC50 (769-P) was 5.3 µM, the IC50 [3] was 6.8 µM and the IC50 (HepG2) was 5.8 µM. For the same compound, the IC50 (SK-OV-3) was 7.6 µM, the IC50 (BGC-823) was 6.9 µM and the IC50 (HT-29) was 14.6 µM. It also gave an IC50 (A-375) of 8.5 µM, an inhibition in vivo at 0.5 mg/kg [6] of 33.1% and an IC50 [4] of under 2 µM. It also gave an IC50 (MCF7) of 7 µM.

Compound `c1ccc(CCCn2c3ccccc3c3cc[n+](Cc4ccccc4)c(-c4ccccc4)c32)cc1` has an IC50 (CWR22R) of 3.7 µM, an IC50 (769-P) of 3 µM and an IC50 [3] of 5.1 µM. It also gave an IC50 (HepG2) of 4.8 µM, an IC50 (SK-OV-3) of under 2 µM and an IC50 (BGC-823) of under 2 µM. The IC50 (HT-29) was 10.8 µM, the IC50 (A-375) was 5.9 µM and the IC50 [4] was under 2 µM. For the same compound, the IC50 (MCF7) was 3.7 µM.

`COc1ccc(-c2c3c(cc[n+]2Cc2ccccc2)c2ccccc2n3CCCc2ccccc2)cc1.[Br-]` showed an inhibition in vivo at 1.25 mg/kg [7] of 41.4%, an IC50 (CWR22R) of 1.8 µM and an LD50 at 336 h [1] of 6.25 mg/kg. For the same compound, the IC50 (769-P) was under 2 µM, the IC50 [3] was 12.3 µM and the IC50 (HepG2) was 3.3 µM. For the same compound, the IC50 (SK-OV-3) was 5.2 µM, the inhibition in vivo at 1.25 mg/kg [8] was 23.9% and the IC50 (BGC-823) was 3.2 µM. The IC50 (HT-29) was 2.4 µM, the IC50 (A-375) was under 2 µM and the IC50 [4] was under 2 µM. It also gave an IC50 (MCF7) of 2.2 µM.

`c1ccc(CCCn2c3ccccc3c3cc[n+](Cc4ccccc4)c(-c4ccsc4)c32)cc1` showed an IC50 (CWR22R) of 8.4 µM, an IC50 (769-P) of 14.6 µM and an IC50 [3] of 27.2 µM. It also gave an IC50 (HepG2) of 36.7 µM, an IC50 (SK-OV-3) of 14.6 µM and an IC50 (BGC-823) of 4 µM. The IC50 (HT-29) was 31.3 µM, the IC50 (A-375) was 27.9 µM and the IC50 [4] was 3.1 µM. The IC50 (MCF7) was 29.2 µM.

In the case of `Cn1c2ccccc2c2cc[n+](Cc3ccccc3)cc21`, the IC50 (CWR22R) is reported as 8.4 µM, the IC50 (769-P) is reported as 22.5 µM and the IC50 [3] is reported as 95.9 µM. It also gave an IC50 (HepG2) of over 100 µM, an IC50 (SK-OV-3) of 55.2 µM and an IC50 (BGC-823) of 13.2 µM. For the same compound, the IC50 (HT-29) was 59.1 µM, the IC50 (A-375) was 37.3 µM and the IC50 [4] was 8.4 µM. It also gave an IC50 (MCF7) of over 100 µM.

Work on `CCn1c2ccccc2c2cc[n+](Cc3ccccc3)cc21` yielded an IC50 (CWR22R) of 5.6 µM, an IC50 (769-P) of 38.5 µM and an IC50 [3] of 36.7 µM. For the same compound, the IC50 (HepG2) was over 100 µM, the IC50 (SK-OV-3) was 27.6 µM and the IC50 (BGC-823) was over 100 µM. The IC50 (HT-29) was over 100 µM, the IC50 (A-375) was 54.3 µM and the IC50 [4] was 5.1 µM. For the same compound, the IC50 (MCF7) was over 100 µM.

Compound `CC(C)n1c2ccccc2c2cc[n+](Cc3ccccc3)cc21` has an IC50 (CWR22R) of 3.6 µM, an IC50 (769-P) of 30.8 µM and an IC50 [3] of 7.6 µM. For the same compound, the IC50 (HepG2) was 58.7 µM, the IC50 (SK-OV-3) was 6.6 µM and the IC50 (BGC-823) was 61.5 µM. The IC50 (HT-29) was over 100 µM, the IC50 (A-375) was 24.5 µM and the IC50 [4] was under 2 µM. For the same compound, the IC50 (MCF7) was 54.8 µM.

For `C=CCn1c2ccccc2c2cc[n+](Cc3ccccc3)cc21`, the IC50 (CWR22R) was under 2 µM, the IC50 (769-P) was 21.9 µM and the IC50 [3] was 21.4 µM. For the same compound, the IC50 (HepG2) was 67.8 µM, the IC50 (SK-OV-3) was 12.6 µM and the IC50 (BGC-823) was over 100 µM. It also gave an IC50 (HT-29) of over 100 µM, an IC50 (A-375) of 11.3 µM and an IC50 [4] of 4.6 µM. It also gave an IC50 (MCF7) of 72.6 µM.

In the case of `CCCCn1c2ccccc2c2cc[n+](Cc3ccccc3)cc21`, the IC50 (CWR22R) is reported as under 2 µM, the IC50 (769-P) is reported as 19.8 µM and the IC50 [3] is reported as 8.6 µM. It also gave an IC50 (HepG2) of 29 µM, an IC50 (SK-OV-3) of 4.7 µM and an IC50 (BGC-823) of 68.1 µM. The IC50 (HT-29) was 83.8 µM, the IC50 (A-375) was 19.6 µM and the IC50 [4] was under 2 µM. It also gave an IC50 (MCF7) of 34.1 µM.
